tested on: B16F1; test: MTS assay, melanoma B16F1; format: cell-based; details: Mus musculus, B16-F1, 72 h, read-out: IC50 B16F1
How it was run: (§1)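 Cells grown in RPMI 1640 with 10% FBS, 1% penicillin/streptomycin and 1% L-glutamine, trypsinised and counted by hemocytometer. Seeded at 1 × 10^3 cells/well and left 24 h at 37 °C. Test compound added at 300, 100, 50 and 10 µM for 72 h at 37 °C, then removed. […] Triplicate, mean ± SD.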

| IC50 | Compound |
| --- | --- |
| > 300 µM | COc1cc(NC(=O)c2sc(-c3cccc(OC)c3)nc2C)cc(OC)c1 [2d, N-(3,5-Dimethoxyphenyl)-2-(3-methoxyphenyl)-4-methylthiazole-5-carboxamide] |
| > 300 µM | COc1cccc(-c2nc(C)c(C(=O)Nc3ccccc3)s2)c1 [2f, 2-(3-Methoxyphenyl)-4-methyl-N-phenylthiazole-5-carboxamide] |

tested on: CaCo-2; test: MTS assay, colorectal adenocarcinoma Caco-2; format: cell-based; details: Homo sapiens, Caco-2, 72 h, read-out: IC50 CaCo-2
How it was run: as §1

| IC50 | Compound |
| --- | --- |
| > 300 µM | COc1cc(NC(=O)c2sc(-c3cccc(OC)c3)nc2C)cc(OC)c1 [2d, N-(3,5-Dimethoxyphenyl)-2-(3-methoxyphenyl)-4-methylthiazole-5-carboxamide] |
| > 300 µM | COc1cccc(-c2nc(C)c(C(=O)Nc3ccccc3)s2)c1 [2f, 2-(3-Methoxyphenyl)-4-methyl-N-phenylthiazole-5-carboxamide] |

target: T1, human recombinant COX-2 (Homo sapiens, UniProt P35354); test: In vitro COX-2 inhibition assay; format: biochemical; details: IC50 COX-1 divided by IC50 COX-2
T1 sequence (P35354 18-604): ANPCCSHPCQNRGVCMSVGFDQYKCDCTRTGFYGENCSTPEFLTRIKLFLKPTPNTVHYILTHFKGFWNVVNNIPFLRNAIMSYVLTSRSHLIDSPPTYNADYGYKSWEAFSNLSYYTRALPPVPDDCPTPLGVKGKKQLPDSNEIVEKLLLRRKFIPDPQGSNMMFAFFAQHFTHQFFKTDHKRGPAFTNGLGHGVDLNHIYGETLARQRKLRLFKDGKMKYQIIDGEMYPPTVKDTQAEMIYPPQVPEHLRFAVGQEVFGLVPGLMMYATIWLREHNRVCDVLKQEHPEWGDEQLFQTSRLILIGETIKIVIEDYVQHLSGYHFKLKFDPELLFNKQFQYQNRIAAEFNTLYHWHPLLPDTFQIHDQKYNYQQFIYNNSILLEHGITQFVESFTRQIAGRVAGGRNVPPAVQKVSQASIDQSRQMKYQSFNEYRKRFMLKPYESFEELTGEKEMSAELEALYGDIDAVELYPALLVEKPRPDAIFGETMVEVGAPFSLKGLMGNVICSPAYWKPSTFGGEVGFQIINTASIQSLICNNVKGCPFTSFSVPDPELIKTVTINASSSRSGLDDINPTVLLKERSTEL

| SI (selectivity index / selectivity ratio) | Compound |
| --- | --- |
| 0.685 | COc1cc(NC(=O)c2sc(-c3cccc(OC)c3)nc2C)cc(OC)c1 [2d, N-(3,5-Dimethoxyphenyl)-2-(3-methoxyphenyl)-4-methylthiazole-5-carboxamide] |
| 0.630 | COc1cccc(-c2nc(C)c(C(=O)Nc3ccccc3)s2)c1 [2f, 2-(3-Methoxyphenyl)-4-methyl-N-phenylthiazole-5-carboxamide] |

same assay, conditions: IC50 COX-2

| IC50 | Compound |
| --- | --- |
| 2.3 ± 0.25 µM | COc1cc(NC(=O)c2sc(-c3cccc(OC)c3)nc2C)cc(OC)c1 [2d, N-(3,5-Dimethoxyphenyl)-2-(3-methoxyphenyl)-4-methylthiazole-5-carboxamide] |
| 3.26 ± 1.02 µM | COc1cccc(-c2nc(C)c(C(=O)Nc3ccccc3)s2)c1 [2f, 2-(3-Methoxyphenyl)-4-methyl-N-phenylthiazole-5-carboxamide] |

tested on: HepG2; test: MTS assay, hepatocellular carcinoma HepG2; format: cell-based; details: Homo sapiens, HepG2, 72 h, read-out: IC50 HepG2
How it was run: as §1

| IC50 | Compound |
| --- | --- |
| > 300 µM | COc1cc(NC(=O)c2sc(-c3cccc(OC)c3)nc2C)cc(OC)c1 [2d, N-(3,5-Dimethoxyphenyl)-2-(3-methoxyphenyl)-4-methylthiazole-5-carboxamide] |
| > 300 µM | COc1cccc(-c2nc(C)c(C(=O)Nc3ccccc3)s2)c1 [2f, 2-(3-Methoxyphenyl)-4-methyl-N-phenylthiazole-5-carboxamide] |

tested on: Hep3B; test: MTS assay, hepatocellular carcinoma Hep3B; format: cell-based; details: Homo sapiens, 72 h, read-out: IC50 Hep3B
How it was run: as §1

| IC50 | Compound |
| --- | --- |
| > 300 µM | COc1cc(NC(=O)c2sc(-c3cccc(OC)c3)nc2C)cc(OC)c1 [2d, N-(3,5-Dimethoxyphenyl)-2-(3-methoxyphenyl)-4-methylthiazole-5-carboxamide] |
| > 300 µM | COc1cccc(-c2nc(C)c(C(=O)Nc3ccccc3)s2)c1 [2f, 2-(3-Methoxyphenyl)-4-methyl-N-phenylthiazole-5-carboxamide] |

tested on: HeLa; test: MTS assay, cervical adenocarcinoma HeLa; format: cell-based; details: Homo sapiens, 72 h, read-out: IC50 HeLa
How it was run: as §1

| IC50 | Compound |
| --- | --- |
| > 300 µM | COc1cc(NC(=O)c2sc(-c3cccc(OC)c3)nc2C)cc(OC)c1 [2d, N-(3,5-Dimethoxyphenyl)-2-(3-methoxyphenyl)-4-methylthiazole-5-carboxamide] |
| > 300 µM | COc1cccc(-c2nc(C)c(C(=O)Nc3ccccc3)s2)c1 [2f, 2-(3-Methoxyphenyl)-4-methyl-N-phenylthiazole-5-carboxamide] |

tested on: not listed separately; test: MTS cytotoxicity assay, normal cell line LX-2; format: cell-based; details: human, LX-2 cells (normal cell line), CC50 LX-2, normal cell line
How it was run: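 LX-2 cells seeded at 1 × 10^3 cells/well and left 24 h at 37 °C. Exposed to test compound at 300, 100, 50 and 10 µM for 72 h at 37 °C, with 5-FU as positive control. […] Triplicate, mean ± SD.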

| Compound | CC50 at 72 h |
| --- | --- |
| COc1cc(NC(=O)c2sc(-c3cccc(OC)c3)nc2C)cc(OC)c1 [2d, N-(3,5-Dimethoxyphenyl)-2-(3-methoxyphenyl)-4-methylthiazole-5-carboxamide] | > 300 µM |
| COc1cccc(-c2nc(C)c(C(=O)Nc3ccccc3)s2)c1 [2f, 2-(3-Methoxyphenyl)-4-methyl-N-phenylthiazole-5-carboxamide] | > 300 µM |

tested on: MCF-7; test: MTS assay, breast carcinoma MCF-7; format: cell-based; details: Homo sapiens, MCF7, 72 h, read-out: IC50 MCF-7
How it was run: as §1

| IC50 | Compound |
| --- | --- |
| 144 ± 2.03 µM | COc1cc(NC(=O)c2sc(-c3cccc(OC)c3)nc2C)cc(OC)c1 [2d, N-(3,5-Dimethoxyphenyl)-2-(3-methoxyphenyl)-4-methylthiazole-5-carboxamide] |
| > 300 µM | COc1cccc(-c2nc(C)c(C(=O)Nc3ccccc3)s2)c1 [2f, 2-(3-Methoxyphenyl)-4-methyl-N-phenylthiazole-5-carboxamide] |

tested on: COLO205; test: MTS assay, colon adenocarcinoma COLO205; format: cell-based; details: Homo sapiens, COLO 205, 72 h, read-out: IC50 COLO205
How it was run: as §1

| IC50 | Compound |
| --- | --- |
| > 300 µM | COc1cc(NC(=O)c2sc(-c3cccc(OC)c3)nc2C)cc(OC)c1 [2d, N-(3,5-Dimethoxyphenyl)-2-(3-methoxyphenyl)-4-methylthiazole-5-carboxamide] |
| > 300 µM | COc1cccc(-c2nc(C)c(C(=O)Nc3ccccc3)s2)c1 [2f, 2-(3-Methoxyphenyl)-4-methyl-N-phenylthiazole-5-carboxamide] |

target: T2, COX-1 (Ovis aries, UniProt P05979); test: In vitro COX-1 inhibition assay; format: biochemical, ovine; details: not given
T2 sequence (P05979 25-600): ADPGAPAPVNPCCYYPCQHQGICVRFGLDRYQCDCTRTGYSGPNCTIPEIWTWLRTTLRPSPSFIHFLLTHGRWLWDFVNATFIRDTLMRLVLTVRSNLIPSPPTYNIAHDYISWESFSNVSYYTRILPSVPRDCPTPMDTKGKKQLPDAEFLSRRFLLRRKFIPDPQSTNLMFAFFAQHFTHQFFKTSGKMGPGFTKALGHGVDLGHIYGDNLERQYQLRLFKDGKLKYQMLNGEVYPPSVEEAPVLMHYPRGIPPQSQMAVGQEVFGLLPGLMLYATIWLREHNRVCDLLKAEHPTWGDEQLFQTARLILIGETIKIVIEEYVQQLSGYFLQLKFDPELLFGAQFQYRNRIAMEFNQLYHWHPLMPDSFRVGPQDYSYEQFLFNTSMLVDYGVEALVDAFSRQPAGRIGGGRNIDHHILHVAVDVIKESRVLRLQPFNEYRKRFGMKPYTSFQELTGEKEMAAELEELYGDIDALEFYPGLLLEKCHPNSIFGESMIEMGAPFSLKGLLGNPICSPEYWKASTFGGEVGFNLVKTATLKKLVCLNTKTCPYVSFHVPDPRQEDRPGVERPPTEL

| IC50 | Compound |
| --- | --- |
| 1.57 ± 0.8 µM | COc1cc(NC(=O)c2sc(-c3cccc(OC)c3)nc2C)cc(OC)c1 [2d, N-(3,5-Dimethoxyphenyl)-2-(3-methoxyphenyl)-4-methylthiazole-5-carboxamide] |
| 2.06 ± 1.21 µM | COc1cccc(-c2nc(C)c(C(=O)Nc3ccccc3)s2)c1 [2f, 2-(3-Methoxyphenyl)-4-methyl-N-phenylthiazole-5-carboxamide] |
